From PubChem BioAssay
Calls of active or inactive are those of the source.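 How the source made its calls, unless noted: active means viability at or under a set limit in both replicates, limit being median viability minus 3 SD (cut at about 48% in these data, passing the limit was not always enough); inconclusive means at or under the limit in just one replicate; inactive means at or above the limit in both replicates.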

Experiments:
[1] = HUVEC growth inhibition – cell-based, human, primary screen (AID 575;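 active means viability at or below 30% in both replicate assays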;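 further: 100% = median of untreated cell wells with 0.1% DMSO on each plate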); details: HUVEC proliferation, CellTiter-Glo luminescence, 72 h; at 10 µM; stronger effect = lower value
Method in brief: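 Test system: primary human umbilical vein endothelial cells. Quantity: 1250 cells/well. Compound: single 10 µM dose, 0.1% DMSO, from 5x medium stock. Timing: 72 h treatment at 37 °C. Detection: ATP-based CellTiter-Glo luminescent read. Benchmarks: vehicle and MePR control wells. Format: 384-well plates coated with collagen.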

[2] = H69AR cell proliferation blockers – human, duplicate replicates, primary screen (AID 580); details: H69AR lung tumor cells viability, ATP luminescence, 72 h; at 10 µM; stronger effect = lower value;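 further: 100% = mean luminescence of untreated wells and 0% = no signal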
[3] = MRP1 drug-resistance reversers in H69AR cells – cell-based, doxorubicin co-treatment, pilot screen (AID 601;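 active means viability loss from added drug above about 55%, and viability with drug at most 40%, in both replicates, limit read from the data, passing the limit was not always enough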); details: CellTiter-Glo, 72 h, at 10 µM; for differential viability (reversal): stronger effect = higher value
[4] = yeast transport mutant growth inhibition pilot in 384-well plates, post-Golgi transport modulator project (AID 636; in the data active means inhibition above about 31%); details: absorbance 615 nm, about 18 h, stronger effect = higher value
[5] = growth suppression of yeast trafficking mutant, preliminary HTS, modulators of trafficking downstream of Golgi apparatus project, 1536-format plate, OD 615 nm (AID 637; in the data active means inhibition above about 30%); details: yeast transport mutant growth, absorbance 615 nm, 18 h; stronger effect = higher value
[6] = H69AR cells + 2 uM doxorubicin, measured here: viability with 2 uM doxorubicin, stronger effect = lower value
[7] = H69AR cells, compound alone cytotoxicity

SMILES | viability [1] | viability [2] | differential viability (reversal) ([3]; H69AR cells + 2 uM doxorubicin) | viability [3, 6] [%] | viability [3, 7] [%] | inhibition [4] | inhibition [5]
CC1(C)CC(=O)c2cc(OCC(=O)N3CCN(c4ccccc4F)CC3)ccc2O1 | 99.1% (inactive) | 91.8% (inactive) | 2.9% (inactive) | 88.9 | 91.8 | -0.13% (inactive) | 2.06% (inactive)
FC(F)(F)c1cc(-c2ccco2)nc(-n2nnc3ccccc32)n1 | 59.5% (inactive) | 79.8% (inactive) | 1.45% (inactive) | 78.3 | 79.8 | -0.91% (inactive) | 0.32% (inactive)
CCSc1ccccc1C(=O)NCc1ccc(S(N)(=O)=O)cc1 | 99.2% (inactive) | 93.7% (inactive) | 6.25% (inactive) | 87.5 | 93.7 | -5.2% (inactive) | -1.27% (inactive)
CON(C)c1nc(Oc2ccc(=O)[nH]n2)nc(N(C)C)n1 | 87.6% (inactive) | 97.9% (inactive) | 11.8% (inactive) | 86.2 | 97.9 | -4.4% (inactive) | 4.44% (inactive)
CC(C)NC(=O)NC(=O)COc1cccc2c1OC(C)(C)C2 | 97.1% (inactive) | 105% (inactive) | 16.9% (inactive) | 87.9 | 105 | -3.38% (inactive) | 0.79% (inactive)
COc1cccc(-c2csc3nc[nH]c(=O)c23)c1 | 92.6% (inactive) | 86.7% (inactive) | 16.7% (inactive) | 70 | 86.7 | -5.73% (inactive) | 5.71% (inactive)
Cc1ccc(NC(=O)c2ccco2)cc1NC(=O)CSc1nnc(-c2cccs2)n1C | 112% (inactive) | 99.8% (inactive) | 23.4% (inactive) | 76.4 | 99.8 | -6.13% (inactive) | 2.38% (inactive)
COc1ccc(S(=O)(=O)NCc2ccco2)cc1-c1nnc2c3ccccc3c(C)nn12 | 88.1% (inactive) | 83.9% (inactive) | -10.3% (inactive) | 94.2 | 83.9 | -5.92% (inactive) | 7.14% (inactive)
CC(=O)c1ccc(NC(=O)CSc2nnc(-c3ccoc3C)n2Cc2ccccc2)cc1 | 80.3% (inactive) | 93.5% (inactive) | 3.91% (inactive) | 89.6 | 93.5 | -2.27% (inactive) | -8.57% (inactive)
C=CCNc1oc(-c2cccc3ccccc23)nc1C#N | 92.5% (inactive) | 84.8% (inactive) | 0.75% (inactive) | 84.1 | 84.8 | -5.47% (inactive) | -0.95% (inactive)
S=c1[nH]ncn1-c1ccccn1 | 81.6% (inactive) | 93.9% (inactive) | -4.69% (inactive) | 98.6 | 93.9 | -5.33% (inactive) | -0.63% (inactive)
N#CCSCC(=O)Nc1ccc(F)cc1 | 91.7% (inactive) | 93.1% (inactive) | 9.54% (inactive) | 83.6 | 93.1 | -3.68% (inactive) | 0% (inactive)
Cc1ccc(S(=O)(=O)N(C)CC(=O)NC2CC(C)(C)NC(C)(C)C2)cc1 | 93.1% (inactive) | 96.2% (inactive) | 8.25% (inactive) | 88 | 96.2 | -1.04% (inactive) | 0.32% (inactive)
CCn1c(Cc2ccccc2)nnc1SCC(=O)Nc1ccc(N2CCOCC2)c(Cl)c1 | 101% (inactive) | 93.8% (inactive) | -8.62% (inactive) | 102 | 93.8 | -4.67% (inactive) | 3.02% (inactive)
CN(c1cccc(NS(=O)(=O)c2cccs2)c1)S(C)(=O)=O | 95.5% (inactive) | 86.8% (inactive) | 2.12% (inactive) | 84.7 | 86.8 | -0.13% (inactive) | 18.1% (inactive)
O=C(COC(=O)c1ccc(NS(=O)(=O)c2ccc3c(c2)OCCO3)cc1)NCC1CCCO1 (stereo not given) | 104% (inactive) | 107% (inactive) | 11.2% (inactive) | 95.8 | 107 | -1.69% (inactive) | -7.78% (inactive)
CCN(CC)CCCN1C(=O)C(=O)/C(=C(/O)c2ccc(C)cc2)C1c1ccccn1 (stereo not given) | 98.7% (inactive) | 91.8% (inactive) | -1.81% (inactive) | 93.6 | 91.8 | 6.4% (inactive) | -4.44% (inactive)
CCOC(=O)c1cc2oc(C)cc2n1CC(=O)OC1CCCCC1 | 90.9% (inactive) | 87.3% (inactive) | 0.485% (inactive) | 86.8 | 87.3 | -2.73% (inactive) | 5.24% (inactive)
O=C(O)c1ccc(-n2nnnc2Oc2ccccc2C(=O)N2CCOCC2)cc1 | 108% (inactive) | 102% (inactive) | 16.1% (inactive) | 85.7 | 102 | -1.97% (inactive) | -2.7% (inactive)
CCC1(CC)C(=O)N(C)C(=O)NC1=NCc1ccccc1 | 110% (inactive) | 93.1% (inactive) | -1.67% (inactive) | 94.7 | 93.1 | -7.07% (inactive) | 3.02% (inactive)

SMILES | viability [1] | viability [2] | differential viability (reversal) ([3]; H69AR cells + 2 uM doxorubicin) | viability [3, 6] [%] | viability [3, 7] [%] | inhibition [4] | inhibition [5]
COc1cc(NS(=O)(=O)c2cccc3nsnc23)c(C(=O)O)cc1OC | 102% (inactive) | 102% (inactive) | 8.71% (inactive) | 93.4 | 102 | -1.43% (inactive) | -1.9% (inactive)
O=C(CCCN1C(=O)c2ccccc2C1=O)NCc1cccnc1 | 95.9% (inactive) | 94.2% (inactive) | 2.95% (inactive) | 91.3 | 94.2 | -2.13% (inactive) | -3.49% (inactive)
O=C(CSc1nnc(-c2ccccc2)o1)N1CCc2ccccc2C1 | 85.3% (inactive) | 93.1% (inactive) | 0.04% (inactive) | 93.1 | 93.1 | -4.53% (inactive) | -5.24% (inactive)
CCS(=O)(=O)c1nc2ccccc2n1CC(=O)N1CCOCC1 | 95.4% (inactive) | 91% (inactive) | 3.73% (inactive) | 87.2 | 91 | -5.32% (inactive) | -1.27% (inactive)
Cc1ccc(C(=O)Nc2ccc3c(c2)OCO3)o1 | 83% (inactive) | 69.6% (inactive) | -5.72% (inactive) | 75.3 | 69.6 | -2.6% (inactive) | -3.81% (inactive)
COc1ccc(CCNC(=O)C2CCCN(c3nn4c(=O)cc(C)nc4s3)C2)cc1OC (stereo not given) | 78.6% (inactive) | 86.4% (inactive) | -4.58% (inactive) | 91 | 86.4 | -6.8% (inactive) | 3.65% (inactive)
O=C1CC(C(=O)Nc2ccccc2)C2(CCCC2)O1 (stereo not given) | 98.4% (inactive) | 93.9% (inactive) | 3.1% (inactive) | 90.8 | 93.9 | -2.6% (inactive) | -2.38% (inactive)
CCOc1ccc(OCC)c(NS(=O)(=O)c2ccc3c(c2)n(C)c(=O)c(=O)n3C)c1 | 112% (inactive) | 95.1% (inactive) | 5.37% (inactive) | 89.7 | 95.1 | -0.13% (inactive) | 1.27% (inactive)
CCCN(CCC)CCNS(=O)(=O)c1ccc2c(c1)oc(=O)n2C | 97.1% (inactive) | 105% (inactive) | 12.9% (inactive) | 92.5 | 105 | -2.27% (inactive) | -2.06% (inactive)
c1ccc2[nH]c(CSc3nnc(-c4ccncc4)o3)nc2c1 | 104% (inactive) | 90.9% (inactive) | -5.82% (inactive) | 96.7 | 90.9 | -2.24% (inactive) | 2.06% (inactive)
Cc1cccc(NC(=O)c2oc3c(c2C)C(=O)CC(C)(C)C3)n1 | 106% (inactive) | 92.3% (inactive) | 9.28% (inactive) | 83 | 92.3 | -6.27% (inactive) | -3.49% (inactive)
COc1ccc(CCNc2oc(Cc3cccc4ccccc34)nc2C#N)cc1OC | 68.8% (inactive) | 73.1% (inactive) | -7.3% (inactive) | 80.4 | 73.1 | -5.07% (inactive) | 1.9% (inactive)
Cc1ccc(-c2ccc(/C=N/n3cnnc3)o2)cc1Cl | 87.2% (inactive) | 101% (inactive) | 4.54% (inactive) | 96.3 | 101 | -2.08% (inactive) | 86.2% (active)
O=C(CN(CC1CCCO1)C(=O)CCC(=O)Nc1ccccn1)NCC1CCCO1 (stereo not given) | 103% (inactive) | 100% (inactive) | 11.8% (inactive) | 88.2 | 100 | -7.73% (inactive) | -3.97% (inactive)
CN(C)CCSc1nnc2sc3ccccc3n12 | 94.2% (inactive) | 92.8% (inactive) | -0.905% (inactive) | 93.7 | 92.8 | -5.92% (inactive) | -5.08% (inactive)
Cn1nc(-c2ccc(C(=O)N3CCN(c4ccccc4)CC3)cc2)c2ccccc2c1=O | 71.2% (inactive) | 92.4% (inactive) | 3.5% (inactive) | 88.9 | 92.4 | 0.26% (inactive) | 27.3% (inactive)
S=c1nc(C2CC2)[nH]c2ccccc12 | 78.3% (inactive) | 94% (inactive) | 5.99% (inactive) | 88 | 94 | -0.92% (inactive) | 0.63% (inactive)
O=C(CCC(=O)N1CCN(S(=O)(=O)c2ccccc2)CC1)c1cccs1 | 102% (inactive) | 90.9% (inactive) | 4.42% (inactive) | 86.5 | 90.9 | -5.32% (inactive) | -3.33% (inactive)
CCc1c(C(=O)Nc2cc(C)ccc2OC)[nH]c(C)c1C(C)=O | 45.3% (inactive) | 82% (inactive) | -1.42% (inactive) | 83.5 | 82 | -2.8% (inactive) | 14.3% (inactive)
Cc1nn(-c2ccccc2)c(Cl)c1C1C(C#N)=C(N)OC2=C1C(=O)CC(C)(C)C2 (stereo not given) | 49.1% (inactive) | 12.2% (active) | -72.2% (inactive) | 84.4 | 12.2 | -4.68% (inactive) | -4.29% (inactive)
